Experimental data as given in ChEMBL document CHEMBL4765243, “Discovery of Novel Bromophenol-Thiosemicarbazone Hybrids as Potent Selective Inhibitors of Poly(ADP-ribose) Polymerase-1 (PARP-1) for Use in Cancer” (J Med Chem, 2019).
Activity calls are given as the source filed them. The calls are words filed in the database; no cut-off is given here.

What was measured:
[1] = biological target: T1, Poly [ADP-ribose] polymerase 1 (Homo sapiens, UniProt P09874); assay: Inhibition of PARP-1 in human SKOV3 cells assessed as decrease in MCM3 protein expression level at 2.5 to 10 uM incubated for 48 hrs by western blot analysis; assay type: cell-based; conditions: SK-OV-3, dose 2.5-10 µM
Procedure, shortened: (§1)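 SK-OV-3 cells were grown in McCOY's 5A, seeded in 6-well plates and treated for 48 h. Lysate proteins were separated by 8-15 % SDS-PAGE and transferred to PVDF membranes. Membranes were blocked in 5 % nonfat milk, probed with primary antibody overnight at 4 °C and with HRP secondary antibody for 1 h at room temperature, then detected by enhanced chemiluminescence. Images are representative of 3 independent experiments.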

SK-OV-3 [2] = assay: Induction of cell cycle arrest in human SKOV3 cells assessed as reduction in cyclin B1 expression at 2.5 to 10 uM incubated for 48 hrs by western blot analysis; assay type: functional, cell-based; conditions: dose 2.5-10 µM
Caco-2 = assay: Antiproliferative activity against human Caco-2 cells assessed as cell growth inhibition at 20 uM incubated for 48 hrs by MTT assay relative to control; assay type: functional
[3] = biological target: T1, Poly [ADP-ribose] polymerase 1; assay: Inhibition of PARP-1 in human SKOV3 cells assessed as decrease in MCM2 protein expression level at 2.5 to 10 uM incubated for 48 hrs by western blot analysis; assay type: cell-based; conditions: SK-OV-3, dose 2.5-10 µM; procedure, shortened: as §1
[4] = biological target: T1, Poly [ADP-ribose] polymerase 1; assay: Inhibition of PARP-1 in human SKOV3 cells assessed as intracellular poly-ADP ribose level at 2.5 to 10 uM incubated for 48 hrs by Western blot analysis; assay type: cell-based; conditions: SK-OV-3, dose 2.5-10 µM; procedure, shortened: as §1
SK-OV-3 [5] = assay: Induction of ROS generation in human SKOV3 cells assessed as fold increase in ROS level at 2.5 uM incubated for 48 hrs by DCFH-DA staining based flow cytometry relative to control; assay type: functional
[6] = MRT in Sprague-Dawley rat at 2 mg/kg, iv by LC/MS/MS analysis; assay type: ADME, organism-based; conditions: in vivo
Procedure, shortened: (§2)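 Male Sprague-Dawley rats, 4 per group, dosed once orally at 10 mg/kg or intravenously at 2 mg/kg. Blood taken from the saphenous vein for plasma. Drug levels measured by LC-MS-MS, with parameters derived by noncompartmental analysis.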

[7] = biological target: T1, Poly [ADP-ribose] polymerase 1; assay: Inhibition of PARP-1 in human SKOV3 cells assessed as decrease in MCM5 protein expression level at 2.5 to 10 uM incubated for 48 hrs by western blot analysis; assay type: cell-based; conditions: SK-OV-3, dose 2.5-10 µM; procedure, shortened: as §1
[8] = Toxicity in Balb/c nude mouse xenografted with human SKOV3 cells assessed as change in body weight at 50 mg/kg, po for 21 days and measured every third day; assay type: organism-based; conditions: in vivo, 504 h, time 21 day
Procedure, shortened: (§3)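 Female BALB/c nu/nu mice, 6-8 weeks old, kept under SPF conditions. Each received 5×10^6 SK-OV-3 cells s.c. At 80–120 mm3 tumour volume, mice were split into four groups (n=6). […] Caliper measurement every three days; volume = X × (Y2/2).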

SK-OV-3 [9] = assay: Induction of autophagy in human SKOV3 cells assessed as increase in formation of autophagosomes at 10 uM incubated for 48 hrs by TEM analysis; assay type: functional, cell-based
Procedure, shortened: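 SK-OV-3 cells exposed to 10 µM for 48 h, then fixed, dehydrated and resin-embedded. 200 nm sections on formvar grids, counterstained with uranyl acetate and lead citrate, imaged by transmission electron microscopy.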

[10] = Cmax in Sprague-Dawley rat at 10 mg/kg, po by LC/MS/MS analysis; assay type: ADME, organism-based; parameters: route oral, dose 10 mg/kg; conditions: in vivo; procedure, shortened: as §2
[11] = Toxicity in Balb/c nude mouse xenografted with human SKOV3 cells assessed as histological changes in heart at 25 to 50 mg/kg, po for 21 days by H and E staining based microscopic analysis; assay type: organism-based; conditions: in vivo, 504 h, dose 25-50 mg/kg, time 21 day
Procedure, shortened: (§4)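 SK-OV-3 xenografts in female BALB/c nude mice were dosed orally at 25 or 50 mg/kg in 0.5% CMC-Na for 21 days. Tumours were then snap-frozen in liquid nitrogen or fixed in 10% neutral-buffered formalin. Analysis used western blotting, H&E and immunohistochemistry on paraffin sections (Ki67, γ-H2AX).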

SK-OV-3 [12] = assay: Induction of apoptosis in human SKOV3 cells assessed as decrease in Bcl-2 expression at 2.5 to 10 uM incubated for 48 hrs by western blot analysis; assay type: functional, cell-based; conditions: dose 2.5-10 µM
SK-OV-3 [13] = assay: Antitumor activity against human SKOV3 cells xenografted in Balb/c nude mouse assessed as tumor growth inhibition administered orally for 21 days and measured every third day; assay type: functional, cell-based; conditions: dose 25-50 mg/kg, time 21.0 day; procedure, shortened: as §3
[14] = biological target: T1, Poly [ADP-ribose] polymerase 1; assay: Inhibition of PARP-1 in human SKOV3 cells assessed as decrease in MCM4 protein expression level at 2.5 to 10 uM incubated for 48 hrs by western blot analysis; assay type: cell-based; conditions: SK-OV-3, dose 2.5-10 µM; procedure, shortened: as §1
[15] = Toxicity in Balb/c nude mouse xenografted with human SKOV3 cells assessed as histological changes in kidney at 25 to 50 mg/kg, po for 21 days by H and E staining based microscopic analysis; assay type: organism-based; conditions: in vivo, 504 h, dose 25-50 mg/kg, time 21 day; procedure, shortened: as §4
SK-OV-3 [16] = assay: Antitumor activity against human SKOV3 cells xenografted in Balb/c nude mouse assessed as reduction in Ki67 expression in tumor at 25 to 50 mg/kg, po for 21 days by immunohistochemistry analysis; assay type: functional, organism-based; conditions: dose 25-50 mg/kg, time 21.0 day; procedure, shortened: as §4
L02 = assay: Cytotoxicity against human HL7702 cells assessed as cell growth inhibition incubated for 48 hrs by MTT assay; assay type: cell-based; conditions: L02, 48 h
Procedure, shortened: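 Cells seeded in 96-well plates and exposed to compounds for 48 h; viability read by MTT. Each experiment repeated three times. SK-OV-3 grown in McCOY's 5A, Bel-7402 and HL-7702 in RPMI-1640, HepG2 in DMEM, Caco-2 in MEM.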

[17] = Acute toxicity in SPF Kunming mouse assessed as mortality at 100 to 1000 mg/kg, po administered as single dose and measured upto 14 days post drug administration; assay type: organism-based; conditions: in vivo, 336 h, dose 100-1000 mg/kg, time <=14 day
[18] = Selectivity index, ratio of IC50 for inhibition of human recombinant N-terminal GST-tagged PARP-2 to IC50 for inhibition of human recombinant GST-tagged PARP-1
[19] = Acute toxicity in SPF Kunming mouse assessed as change in body weight at 100 to 1000 mg/kg, po administered as single dose and measured upto 14 days post drug administration; assay type: organism-based; conditions: in vivo, 336 h, dose 100-1000 mg/kg, time <=14 day
Procedure, shortened: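 Single oral dose groups at 0 (physiological saline blank, equal volume), 100, 500 and 1000 mg/kg. Mice housed with free access to water and food in stainless cages, 25 ± 1 °C, 12-h light/dark cycle. Survival, body weight and abnormalities recorded up to 14 days post-treatment.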

[20] = Subacute toxicity in SPF Kunming mouse assessed as induction of death at 1000 mg/kg, po administered for 14 days and measured on day 14; assay type: organism-based; conditions: in vivo, 336 h, time 14 day
Procedure, shortened: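 Twenty SPF Kunming mice (18 - 22 g), half male and half female, randomised into 2 groups of 5 males + 5 females. Treated group dosed orally at 1000 mg/kg once daily for 14 days. Death, clinical signs and body weight monitored. After 14 days: isoflurane anaesthesia, decapitation, tissues collected for H&E histology.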

SK-OV-3 [21] = assay: Induction of autophagy in human SKOV3 cells assessed as LC3-II protein expression at 10 uM incubated for 48 hrs by western blot analysis; assay type: functional, cell-based
Procedure, shortened: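 SK-OV-3 cells in 6-well plates treated 48 h. Lysates separated by 8-15% SDS-PAGE and transferred to PVDF. Membranes blocked in 5% milk and probed overnight at 4 °C with LC3 or Beclin 1 antibodies. HRP secondary applied 1 h at room temperature; detection by ECL.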

T1 sequence (P09874 whole entry): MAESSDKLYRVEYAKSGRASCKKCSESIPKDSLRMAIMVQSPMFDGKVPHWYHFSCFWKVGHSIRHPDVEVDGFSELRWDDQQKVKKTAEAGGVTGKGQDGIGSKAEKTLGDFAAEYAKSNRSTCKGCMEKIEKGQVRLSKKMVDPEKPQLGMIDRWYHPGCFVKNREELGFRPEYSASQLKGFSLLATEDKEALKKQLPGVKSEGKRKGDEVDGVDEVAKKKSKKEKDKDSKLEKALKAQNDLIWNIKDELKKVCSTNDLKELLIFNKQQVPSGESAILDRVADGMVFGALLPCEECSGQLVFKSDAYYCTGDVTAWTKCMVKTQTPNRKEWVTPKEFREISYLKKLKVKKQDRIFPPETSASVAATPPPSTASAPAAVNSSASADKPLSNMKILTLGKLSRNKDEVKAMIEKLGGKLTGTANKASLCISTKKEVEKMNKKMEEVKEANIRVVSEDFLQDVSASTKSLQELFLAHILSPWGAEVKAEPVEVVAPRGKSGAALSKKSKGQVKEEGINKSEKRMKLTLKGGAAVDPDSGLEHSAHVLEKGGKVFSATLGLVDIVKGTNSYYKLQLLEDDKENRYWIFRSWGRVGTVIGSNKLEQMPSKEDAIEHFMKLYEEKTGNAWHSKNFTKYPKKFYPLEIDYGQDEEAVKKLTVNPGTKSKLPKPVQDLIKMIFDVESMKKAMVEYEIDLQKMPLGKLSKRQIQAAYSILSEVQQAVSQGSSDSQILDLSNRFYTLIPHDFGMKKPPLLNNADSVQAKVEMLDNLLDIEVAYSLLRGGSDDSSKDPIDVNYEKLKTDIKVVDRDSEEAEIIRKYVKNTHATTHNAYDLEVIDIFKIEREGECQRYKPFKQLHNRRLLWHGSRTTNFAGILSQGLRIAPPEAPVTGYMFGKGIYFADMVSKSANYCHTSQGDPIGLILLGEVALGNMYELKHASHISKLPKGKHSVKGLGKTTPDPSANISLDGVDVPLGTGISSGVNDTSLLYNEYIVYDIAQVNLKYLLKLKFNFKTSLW

With `COc1cc(/C=N/NC(N)=S)c(Br)c(Br)c1OC` the inhibition [1] was “Active”, the Activity (SK-OV-3 [2]) was “Active” and the inhibition at 20 µM (Caco-2) was 59.6%. The inhibition [3] was “Active”, the inhibition [4] was “Active” and the “fold change (FC)” value (SK-OV-3 [5]) was 1.76. For the same molecule, the MRT [6] was 1.14 h, the inhibition [7] was “Active” and the Activity [8] was “Non-Toxic”. The Activity (SK-OV-3 [9]) was “Active”, the Cmax [10] was 19.9 nM and the Activity [11] was “Non-Toxic”. The Activity (SK-OV-3 [12]) was “Active”, the inhibition (SK-OV-3 [13]) was “Dose-dependent effect” and the inhibition [14] was “Active”. The Activity [15] was “Non-Toxic”, the Activity (SK-OV-3 [16]) was “Active” and the IC50 (L02) was 13.3 µM. The Activity [17] was “Non-Toxic”, the Ratio IC50 [18] was > 33.9 and the Activity [19] was “Non-Toxic”. The Activity [20] was “Non-Toxic” and the Activity (SK-OV-3 [21]) was “Active”.
